Experimental data: ChEMBL document CHEMBL4028810, “Synthesis and biological evaluation of novel chalcone derivatives as a new class of microtubule destabilizing agents” (Eur J Med Chem, 2017)
Activity calls are given as the source filed them. No cut-off for these calls is given here.

Key:
NCI-H460 = assay: Cytotoxicity against human NCI-H460 cells after 48 hrs by MTT assay; type: functional, cell-based; details: NCI-H460, 48 h
Summary of the method: (§1)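 Log-phase cells were seeded at about 1 × 10⁵ cells/mL in 96-well plates and allowed to settle 12 h at 37 °C in 5% CO₂. Compounds were added at five concentrations for 48 h. Absorbance was read at dual wavelength 570/630 nm. Survival was expressed as a percentage of control, and IC50 was calculated by the Bliss method (n = 5). Each test was run in triplicate.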

HepG2 = assay: Cytotoxicity against human HepG2 cells after 48 hrs by MTT assay; type: functional, cell-based; details: HepG2, 48 h; summary of the method: as §1
MGC-803 = assay: Cytotoxicity against human MGC803 cells after 48 hrs by MTT assay; type: functional, cell-based; details: MGC-803, 48 h; summary of the method: as §1
SK-OV-3 = assay: Cytotoxicity against human SKOV3 cells after 48 hrs by MTT assay; type: functional, cell-based; details: SK-OV-3, 48 h; summary of the method: as §1
T-24 = assay: Cytotoxicity against human T24 cells after 48 hrs by MTT assay; type: functional, cell-based; details: T-24, 48 h; summary of the method: as §1
L02 = assay: Cytotoxicity against human HL7702 cells after 48 hrs by MTT assay; type: cell-based; details: L02, 48 h; summary of the method: as §1
A549/TR = assay: Cytotoxicity against human A549/TR cells after 48 hrs by MTT assay; type: functional, cell-based; summary of the method: as §1
HeLa = assay: Cytotoxicity against human HeLa cells after 48 hrs by MTT assay; type: functional, cell-based; summary of the method: as §1
[1] = Cytotoxicity against human HeLa/TR cells after 48 hrs by MTT assay; type: functional, cell-based; summary of the method: as §1
Sus scrofa [2] = species on record: Sus scrofa; assay: Inhibition of porcine brain tubulin polymerization at 10 uM measured at 1 min interval for 40 mins by spectrophotometric method
Summary of the method: (§2)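 Purified brain tubulin, final 3.0 mg/mL, was added to start the reaction in 80 mM PIPES pH 6.9, 2.0 mM MgCl₂, 0.5 mM EGTA, 1 mM GTP and 10.2% glycerol, with the other components prewarmed to 37 °C. Compounds were tested at 10 or 15 µM. Polymerization at 37 °C was followed as absorbance at 340 nm over 40 min.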

Sus scrofa [3] = species on record: Sus scrofa; assay: Inhibition of porcine brain tubulin polymerization at 15 uM measured at 1 min interval for 40 mins by spectrophotometric method; summary of the method: as §2

Row | inhibition (Sus scrofa [2]) | inhibition (Sus scrofa [3]) | Compound | IC50 (NCI-H460) [µM] | IC50 (HepG2) [µM] | IC50 (MGC-803) [µM] | IC50 (SK-OV-3) [µM] | IC50 (T-24) [µM] | IC50 (L02) [µM] | IC50 (A549/TR) [µM] | IC50 (HeLa) [µM] | IC50 [1] [µM]
1 |  |  | COc1ccc(/C=C/C(=O)c2cc(OC)c(OC)c(OC)c2)cc1OCC(=O)Nc1ccccc1Br | 10.3 | 15.2 | 14.6 | 16.8 | 19.1 | > 50 |  |  | 
2 |  |  | COc1ccc(/C=C/C(=O)c2cc(OC)c(OC)c(OC)c2)cc1OCC(=O)Nc1ccccc1C | 22.9 | 26.3 | 28.4 | 28.4 | 27.1 | > 50 |  |  | 
3 | Active |  | CC(=O)O[C@H]1C(=O)[C@@]2(C)[C@H]([C@H](OC(=O)c3ccccc3)[C@]3(O)C[C@H](OC(=O)[C@H](O)[C@@H](NC(=O)c4ccccc4)c4ccccc4)C(C)=C1C3(C)C)[C@]1(OC(C)=O)CO[C@@H]1C[C@@H]2O [PACLITAXEL] |  |  |  |  |  |  | 1.51 | 0.00821 | 1.53
4 |  |  | COc1ccc(/C=C/C(=O)c2ccc(OC)c3c2OC(C)(C)C=C3)cc1OCC(=O)Nc1ccccc1F | 17 | 19.1 | 20.6 | 18.7 | 17.5 | > 50 |  |  | 
5 |  |  | COc1ccc(/C=C/C(=O)c2ccc(OC)c3c2OC(C)(C)C=C3)cc1OCC(=O)Nc1ccc(Cl)cc1 | 12.9 | 15.4 | 19.4 | 20 | 17.1 | > 50 |  |  | 
6 |  |  | COc1ccc(/C=C/C(=O)c2ccc(OC)c3c2OC(C)(C)C=C3)cc1OCC(=O)Nc1ccc(Br)cc1 | 20.5 | 22.7 | 17.2 | 19 | 19.9 | > 50 |  |  | 
7 |  |  | COc1ccc(/C=C/C(=O)c2ccc(OC)c3c2OC(C)(C)C=C3)cc1OCC(=O)Nc1ccc(F)cc1 | 14.2 | 14.1 | 13.5 | 13.9 | 17.6 | > 50 |  |  | 
8 |  |  | COc1ccc(/C=C/C(=O)c2ccc(OC)c3c2OC(C)(C)C=C3)cc1OCC(=O)Nc1ccc(O)cc1 | 18 | 15.6 | 20.9 | 14.5 | 18.3 | > 50 |  |  | 
9 |  |  | COc1ccc(/C=C/C(=O)c2ccc(OC)c3c2OC(C)(C)C=C3)cc1OCC(=O)Nc1ccccc1C | 7.96 | 9.44 | 10.3 | 10 | 9.86 | > 50 |  |  | 
10 |  |  | COc1ccc(/C=C/C(=O)c2ccc(OC)c3c2OC(C)(C)C=C3)cc1 [MILLEPACHINE] | 7.65 | 4.54 | 11 | 9.85 | 11.1 | 25.1 |  |  | 
11 |  |  | COc1ccc(/C=C/C(=O)c2cc(OC)c(OC)c(OC)c2)cc1OCC(=O)Nc1ccc(C)cc1 | 7.69 | 8.97 | 10.3 | 10.3 | 11.6 | > 50 |  |  | 
12 |  |  | COc1ccc(/C=C/C(=O)c2cc(OC)c(OC)c(OC)c2)cc1OCC(=O)Nc1ccc(Br)cc1 | 10.3 | 10.5 | 12.9 | 13.1 | 11.6 | > 50 |  |  | 
13 |  |  | COc1ccc(/C=C/C(=O)c2ccc(OC)c3c2OC(C)(C)C=C3)cc1OCC(=O)Nc1ccccc1Cl | 13 | 11.8 | 14.2 | 14.6 | 15.4 | > 50 |  |  | 
14 |  | Active | COc1ccccc1NC(=O)COc1cc(/C=C/C(=O)c2ccc(OC)c3c2OC(C)(C)C=C3)ccc1OC | 5.48 | 7.35 | 6.72 | 8.24 | 7.84 | > 50 |  |  | 
15 |  |  | COc1ccc(/C=C/C(=O)c2cc(OC)c(OC)c(OC)c2)cc1OCC(=O)Nc1ccc(Cl)cc1 | 20.1 | 20.5 | 26.3 | 27.2 | 21.7 | > 50 |  |  | 
16 |  |  | COc1ccc(/C=C/C(=O)c2cc(OC)c(OC)c(OC)c2)cc1OCC(=O)Nc1ccc(F)cc1 | 19.2 | 21.2 | 20.9 | 22.5 | 24.7 | > 50 |  |  | 
17 |  |  | COc1ccccc1NC(=O)COc1cc(/C=C/C(=O)c2cc(OC)c(OC)c(OC)c2)ccc1OC | 12.1 | 13.6 | 14.9 | 16.2 | 17.4 | > 50 |  |  | 
18 |  |  | COc1ccc(/C=C/C(=O)c2ccc(OC)c3c2OC(C)(C)C=C3)cc1OCC(=O)Nc1ccccc1Br | 20 | 27.8 | 32.7 | 30.3 | 23.2 | > 50 |  |  | 
19 |  |  | COc1ccc(NC(=O)COc2cc(/C=C/C(=O)c3cc(OC)c(OC)c(OC)c3)ccc2OC)cc1 | 7.07 | 7.66 | 8.52 | 9.82 | 9.36 | > 50 |  |  | 
20 | Active |  | COc1ccc(/C=C\c2cc(OC)c(OC)c(OC)c2)cc1O |  |  |  |  |  |  |  |  | 
21 |  |  | COc1ccc(/C=C/C(=O)c2ccc(OC)c3c2OC(C)(C)C=C3)cc1OCC(=O)Nc1ccc(C)cc1 | 8.77 | 9.32 | 8.23 | 9.58 | 10.1 | > 50 |  |  | 
22 |  |  | COc1ccc(/C=C/C(=O)c2cc(OC)c(OC)c(OC)c2)cc1OCC(=O)Nc1ccc(O)cc1 | > 50 | > 50 | 36.6 | > 50 | > 50 | > 50 |  |  | 
23 |  |  | COc1ccc(/C=C/C(=O)c2cc(OC)c(OC)c(OC)c2)cc1OCC(=O)Nc1ccccc1 | 11.3 | 10.1 | 14.6 | 10.7 | 12.6 | > 50 |  |  | 
24 |  |  | COc1ccc(/C=C/C(=O)c2cc(OC)c(OC)c(OC)c2)cc1OCC(=O)Nc1ccccc1F | 6.71 | 7.58 | 8.09 | 9.51 | 10.7 | > 50 |  |  | 
25 |  |  | COc1ccc(/C=C/C(=O)c2ccc(OC)c3c2OC(C)(C)C=C3)cc1OCC(=O)Nc1ccccc1 | 17.6 | 20.6 | 18.4 | 20.8 | 21.1 | > 50 |  |  | 
26 |  |  | COc1ccc(NC(=O)COc2cc(/C=C/C(=O)c3ccc(OC)c4c3OC(C)(C)C=C4)ccc2OC)cc1 | 8.56 | 8.99 | 6.73 | 9.02 | 9.51 | > 50 |  |  | 
